How the values were obtained:
[1] = Cytotoxicity against human L02 cells after 48 hrs in the dark by MTT assay; type: cell-based; details: l02, 48 h
Summary of the method: (§1)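 Cells seeded at 5000 per well and left to attach overnight. Compounds were taken from 50 mM DMSO stocks and diluted to final concentrations of 2.5–100 μM. Cells were exposed for 48 h in the dark, then given MTT (5 mg/mL in PBS) for 3 h. Formazan was dissolved in DMSO and absorbance read at 570 nm. The 50% cell-death concentration (IC50) was determined.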

Bel-7402 = assay: Cytotoxicity against human Bel7402 cells after 48 hrs in the dark by MTT assay; type: functional, cell-based; details: Bel-7402, 48 h; summary of the method: as §1

In the case of `O=P(NCCCl)(NCCCl)Oc1ccc(-c2c3nc(c(-c4ccc(Cl)cc4)c4ccc([nH]4)c(-c4ccc(Cl)cc4)c4nc(c(-c5ccc(Cl)cc5)c5ccc2[nH]5)C=C4)C=C3)cc1`, the Activity [1] is reported as “Non-toxic” and the IC50 (Bel-7402) is reported as 20.3 µM.

With `COc1ccc(-c2c3nc(c(-c4ccc(OC)cc4)c4ccc([nH]4)c(-c4ccc(OP(=O)(NCCCl)NCCCl)cc4)c4nc(c(-c5ccc(OC)cc5)c5ccc2[nH]5)C=C4)C=C3)cc1` the Activity [1] was “Non-toxic” and the IC50 (Bel-7402) was 17.3 µM.

In the case of `Cc1ccc(-c2c3nc(c(-c4ccc(C)cc4)c4ccc([nH]4)c(-c4ccc(OP(=O)(NCCCl)NCCCl)cc4)c4nc(c(-c5ccc(C)cc5)c5ccc2[nH]5)C=C4)C=C3)cc1`, the Activity [1] is reported as “Non-toxic” and the IC50 (Bel-7402) is reported as 11.4 µM.

With `O=P(NCCCl)(NCCCl)Oc1ccc(-c2c3nc(c(-c4ccc(Br)cc4)c4ccc([nH]4)c(-c4ccc(Br)cc4)c4nc(c(-c5ccc(Br)cc5)c5ccc2[nH]5)C=C4)C=C3)cc1` the Activity [1] was “Non-toxic” and the IC50 (Bel-7402) was 8.41 µM.

With `O=P(NCCCl)(NCCCl)Oc1ccc(-c2c3nc(c(-c4ccccc4)c4ccc([nH]4)c(-c4ccccc4)c4nc(c(-c5ccccc5)c5ccc2[nH]5)C=C4)C=C3)cc1` the Activity [1] was “Non-toxic” and the IC50 (Bel-7402) was 14.4 µM.

In the case of `O=Cc1ccc(OP(=O)(NCCCl)NCCCl)cc1`, the Activity [1] is reported as “Toxic” and the IC50 (Bel-7402) is reported as greater than 150 µM.

Work on `CC1=C(CCC(=O)O)c2cc3[nH]c(cc4nc(cc5[nH]c(cc1n2)c(C)c5C(C)O)C(C)=C4C(C)O)c(C)c3CCC(=O)O` (stereo not drawn) yielded an IC50 (Bel-7402) of 8.93 µM.

Reference: ChEMBL document CHEMBL1154801, “Novel phosphoramidates with porphine and nitrogenous drug: one-pot synthesis and orientation to cancer cells” (Eur J Med Chem, 2010)
